Columns and labels:
[1] = Cytotoxicity against human MT2 cells assessed as reduction in cell viability after 4 days by XTT assay; type: cell-based
Procedure, shortened: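 Cytotoxicity in MT-2 cells, test compound up to a maximal concentration of 40 μM.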

[2] = tested on: Human immunodeficiency virus 1; experiment: Antiviral activity against wild type HIV-1 NL4-3 infected in human MT2 cells after 5 days by dual luciferase reporter gene assay; type: functional, organism-based; details: Human immunodeficiency virus 1, NL4-3, MT2, 120 h
Procedure, shortened: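 HIV-1 NL4-3 replication (viral outgrowth) in MT-2 cells. EC50 from multiple replicates.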

[3] = Displacement of [3H]-2-tert-butoxy-2-(2-methyl-4-p-tolylquinolin-3-yl)acetic acid from LEDGF/p75 binding site of HIV1 integrase preincubated with radioligand for 1 hr followed by compound addition and measured after 1 hr by microbeta counting assay; parameters: species or system Human immunodeficiency virus 1
Procedure, shortened: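 Displacement of tritiated ligand from the LEDGF/p75 binding site on integrase. IC50 from a single replicate.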

[4] = Clearance in rat at 1 mg/kg, iv or 5 mg/kg, po by LC-MS/MS analysis; type: ADME, organism-based; details: in vivo
Procedure, shortened: (§1)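 Rats dosed 1 mg/kg IV and 5 mg/kg PO. Clearance, Vss and oral bioavailability derived from these profiles.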

[5] = Volume of distribution at steady state in rat at 1 mg/kg, iv or 5 mg/kg, po by LC-MS/MS analysis; type: ADME, organism-based; details: in vivo, read-out: Vdss; procedure, shortened: as §1
[6] = tested on: Human immunodeficiency virus 1; experiment: Antiviral activity against HIV-1 NL4-3 harboring integrase T125A mutant infected in human MT2 cells after 5 days by dual luciferase reporter gene assay; type: functional, organism-based; details: Human immunodeficiency virus 1, NL4-3, MT2, 120 h
Procedure, shortened: (§2)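 NL4-3 HIV-1 carrying integrase substitutions engineered into the pol gene. The assay measures inhibition of viral outgrowth in MT-2 cell culture, and the value is reported as EC50.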

[7] = tested on: Human immunodeficiency virus 1; experiment: Antiviral activity against HIV-1 NL4-3 harboring integrase T124A/T125N double mutant infected in human MT2 cells after 5 days by dual luciferase reporter gene assay; type: functional, organism-based; details: Human immunodeficiency virus 1, NL4-3, MT2, 120 h; procedure, shortened: as §2
[8] = tested on: Human immunodeficiency virus 1; experiment: Antiviral activity against HIV-1 NL4-3 harboring integrase T124A/T125A double mutant infected in human MT2 cells after 5 days by dual luciferase reporter gene assay; type: functional, organism-based; details: Human immunodeficiency virus 1, NL4-3, MT2, 120 h; procedure, shortened: as §2
[9] = tested on: Human immunodeficiency virus 1; experiment: Antiviral activity against HIV-1 NL4-3 harboring integrase T124A mutant infected in human MT2 cells after 5 days by dual luciferase reporter gene assay; type: functional, organism-based; details: Human immunodeficiency virus 1, NL4-3, MT2, 120 h; procedure, shortened: as §2
[10] = tested on: Human immunodeficiency virus 1; experiment: Antiviral activity against HIV-1 NL4-3 harboring integrase T124N mutant infected in human MT2 cells after 5 days by dual luciferase reporter gene assay; type: functional, organism-based; details: Human immunodeficiency virus 1, NL4-3, MT2, 120 h; procedure, shortened: as §2
[11] = Oral bioavailability in rat at 5 mg/kg by LC-MS/MS analysis; type: ADME, organism-based; details: in vivo; procedure, shortened: as §1
[12] = Metabolic stability in rat liver microsomes assessed as parent compound remaining at 0.5 uM after 10 mins in presence of NADPH by LC-MS/MS analysis; type: ADME, Microsome; details: read-out: Stability
Procedure, shortened: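 Rat liver microsomes, compound at 0.5 μM, incubated 10 minutes. Read-out is percent of parent remaining.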

| SMILES | CC50 at 96 h [1] | EC50 [2] | IC50 [3] | clearance [4] | Vd [5] | other results |
| --- | --- | --- | --- | --- | --- | --- |
| Cc1ccc(-c2c(C(OC(C)(C)C)C(=O)O)c(C)nc3ccccc23)cc1 (stereo not drawn) | > 40000 nM | 150 nM | – | – | – | – |
| Cc1ccc(CCCN2CCc3nc(C)c([C@H](OC(C)(C)C)C(=O)O)c(-c4cc(F)c5c(c4C)CCCO5)c3C2)cc1F | > 40000 nM | 1 nM | 11 nM | – | – | – |
| Cc1ccc(-c2c3c(nc(C)c2C(OC(C)(C)C)C(=O)O)CCN(c2cccc(-c4ccccc4)c2)C3)cc1 (stereo not drawn) | > 40000 nM | 280 nM | 430 nM | – | – | – |
| Cc1nc2c(c(-c3cc(F)c4c(c3C)CCCO4)c1[C@H](OC(C)(C)C)C(=O)O)CN(CCCc1ccccc1F)CC2 | > 40000 nM | 1 nM | 8 nM | – | – | – |
| Cc1ccc(-c2c3c(nc(C)c2[C@H](OC(C)(C)C)C(=O)O)CCN(C(=O)CCc2ccccc2)C3)cc1 | > 40000 nM | 340 nM | 760 nM | 163 mL/min/kg | 2 L/kg | – |
| Cc1ccc(-c2c3c(nc(C)c2[C@H](OC(C)(C)C)C(=O)O)CCN(C(=O)NCc2ccccc2)C3)cc1 | > 40000 nM | 500 nM | 310 nM | – | – | – |
| Cc1ccc(-c2c3c(nc(C)c2[C@H](OC(C)(C)C)C(=O)O)CCN(CCCc2ccccc2)C3)cc1 | > 40000 nM | 10 nM | 70 nM | 171 mL/min/kg | 16 L/kg | EC50 [6]: 21 nM; EC50 [7]: 31 nM; EC50 [8]: 34 nM; EC50 [9]: 17 nM; EC50 [10]: 20 nM |
| Cc1ccc(-c2c3c(nc(C)c2[C@H](OC(C)(C)C)C(=O)O)CCN(c2ccc(-c4ccccc4)cc2)C3)cc1 | > 40000 nM | 320 nM | 220 nM | – | – | – |
| Cc1ccc(-c2c3c(nc(C)c2[C@H](OC(C)(C)C)C(=O)O)CCN(Cc2ccccc2)C3)cc1 | > 40000 nM | 300 nM | 830 nM | 21 mL/min/kg | 7 L/kg | bioavailability [11]: 35% |
| Cc1ccccc1CCCN1CCc2nc(C)c([C@H](OC(C)(C)C)C(=O)O)c(-c3cc(F)c4c(c3C)CCCO4)c2C1 | > 40000 nM | 2 nM | 19 nM | – | – | – |
| CC(=O)N1CCc2nc(C)c(C(OC(C)(C)C)C(=O)O)c(-c3ccc(C)cc3)c2C1 (stereo not drawn) | > 40000 nM | 1900 nM | 17000 nM | – | – | – |
| Cc1ccc(-c2c3c(nc(C)c2[C@H](OC(C)(C)C)C(=O)O)CCN(CCOc2ccccc2)C3)cc1 | > 40000 nM | 200 nM | 170 nM | – | – | – |
| Cc1ccc(-c2c3c(nc(C)c2C(OC(C)(C)C)C(=O)O)CCN(Cc2ccccc2-c2ccccc2)C3)cc1 (stereo not drawn) | > 40000 nM | 70 nM | 80 nM | 24 mL/min/kg | 9 L/kg | bioavailability [11]: 25% |
| Cc1ccc(-c2c3c(nc(C)c2C(OC(C)(C)C)C(=O)O)CCN(CCCC2CCCC2)C3)cc1 (stereo not drawn) | > 40000 nM | 39 nM | 240 nM | 152 mL/min/kg | 66 L/kg | bioavailability [11]: 32% |
| Cc1ccc(-c2c3c(nc(C)c2[C@H](OC(C)(C)C)C(=O)O)CCN(C(=O)OCc2ccccc2)C3)cc1 | > 40000 nM | 230 nM | 140 nM | 118 mL/min/kg | 19 L/kg | bioavailability [11]: 71% |
| COC(=O)N1CCc2nc(C)c(C(OC(C)(C)C)C(=O)O)c(-c3ccc(C)cc3)c2C1 (stereo not drawn) | > 40000 nM | 1600 nM | 4200 nM | – | – | – |
| Cc1nc2c(c(-c3cc(F)c4c(c3C)CCCO4)c1[C@H](OC(C)(C)C)C(=O)O)CN(CCCc1ccccc1)CC2 | > 40000 nM | 4 nM | 16 nM | 82 mL/min/kg | 6 L/kg | EC50 [6]: 7 nM; bioavailability [11]: 10%; remaining at 10 min, 0.5 µM [12]: 78%; EC50 [8]: 6 nM; EC50 [10]: 6 nM |
| CCCCCN1CCc2nc(C)c(C(OC(C)(C)C)C(=O)O)c(-c3ccc(C)cc3)c2C1 (stereo not drawn) | > 40000 nM | 210 nM | 1100 nM | – | – | – |
| Cc1ccc(-c2c3c(nc(C)c2[C@H](OC(C)(C)C)C(=O)O)CCN(CCc2ccccc2)C3)cc1 | > 40000 nM | 240 nM | 850 nM | – | – | – |
| Cc1ccc(-c2c3c(nc(C)c2[C@H](OC(C)(C)C)C(=O)O)CCN(C/C=C/c2ccccc2)C3)cc1 | > 40000 nM | 120 nM | 160 nM | – | – | – |
| Cc1ccc(-c2c3c(nc(C)c2C(OC(C)(C)C)C(=O)O)CCN(C)C3)cc1 (stereo not drawn) | > 40000 nM | 2100 nM | 5800 nM | – | – | – |
| Cc1ccc(-c2c3c(nc(C)c2C(OC(C)(C)C)C(=O)O)CCN(S(C)(=O)=O)C3)cc1 (stereo not drawn) | > 40000 nM | 2600 nM | 2200 nM | – | – | – |
| Cc1cccc(CCCN2CCc3nc(C)c([C@H](OC(C)(C)C)C(=O)O)c(-c4cc(F)c5c(c4C)CCCO5)c3C2)c1 | > 40000 nM | 2 nM | 29 nM | – | – | – |
| Cc1nc2c(c(-c3cc(F)c4c(c3C)CCCO4)c1[C@H](OC(C)(C)C)C(=O)O)CN(CCCc1cccc(F)c1)CC2 | > 40000 nM | 4 nM | 44 nM | – | – | – |
| Cc1ccc(-c2c3c(nc(C)c2[C@H](OC(C)(C)C)C(=O)O)CCN(c2ccccc2)C3)cc1 | > 40000 nM | 470 nM | 230 nM | 24 mL/min/kg | 3 L/kg | – |
| Cc1nc2c(c(-c3cc(F)c4c(c3C)CCCO4)c1[C@H](OC(C)(C)C)C(=O)O)CN(CCCc1ccc(F)cc1)CC2 | > 40000 nM | 4 nM | 15 nM | 92 mL/min/kg | 1 L/kg | bioavailability [11]: 10%; remaining at 10 min, 0.5 µM [12]: 78% |
| Cc1ccc(CCCN2CCc3nc(C)c([C@H](OC(C)(C)C)C(=O)O)c(-c4cc(F)c5c(c4C)CCCO5)c3C2)cc1 | > 40000 nM | 2 nM | 12 nM | – | – | – |
| Cc1nc2c(c(-c3cc(F)c4c(c3C)CCCO4)c1[C@H](OC(C)(C)C)C(=O)O)CN(CC1CC1c1ccccc1)CC2 (mixture of isomers) | > 40000 nM | 5 nM | 24 nM | – | – | – |
| Cc1nc2c(c(-c3cc(F)c4c(c3C)CCCO4)c1[C@H](OC(C)(C)C)C(=O)O)CN(CCCc1ccncc1)CC2 (single isomer, unassigned; atropisomer) | > 40000 nM | 58 nM | 40 nM | – | – | – |
| Cc1nc2ccccc2c(-c2ccc3c4c(ccnc24)CCO3)c1[C@H](OC(C)(C)C)C(=O)O [BI-224436] | > 40000 nM | 52 nM | 71 nM | – | – | – |

From ChEMBL document CHEMBL4368905, “5,6,7,8-Tetrahydro-1,6-naphthyridine Derivatives as Potent HIV-1-Integrase-Allosteric-Site Inhibitors” (J Med Chem, 2019)
